pIC50: −log10 of the molar value. ≈ marks a conversion by molar mass, not a printed value.

For one experiment, the system named is Klebsiella pneumoniae. As to the kind of experiment: Antibacterial activity against Klebsiella pneumoniae CN 3632. Type of experiment: functional.
For another experiment, the system named is Shigella dysenteriae. Put plainly: Antibacterial activity against of against Shig dysentariae CN 1523. Type of experiment: functional.
The test system of the next experiment is Staphylococcus aureus. Put plainly: Antibacterial activity against Staphylococcus aureus CN491. Type of experiment: functional.
The test system of a further experiment is Escherichia coli. Put plainly: Antibacterial activity against Escherichia coli CN314. It counts as functional.
For a further experiment, the system named is Streptococcus pyogenes. As to the kind of experiment: Antibacterial activity against Streptococcus pyogenes CN10. Type of experiment: functional.
Experiment [1] concerns the target T1, Dihydrofolate reductase (Rattus norvegicus) (UniProt Q920D2).
T1 sequence (whole entry): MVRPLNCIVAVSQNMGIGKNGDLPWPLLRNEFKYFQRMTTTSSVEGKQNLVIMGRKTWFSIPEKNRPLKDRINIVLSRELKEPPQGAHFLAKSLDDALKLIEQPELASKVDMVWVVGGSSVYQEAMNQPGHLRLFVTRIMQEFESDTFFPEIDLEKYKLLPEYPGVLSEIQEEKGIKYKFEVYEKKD
Put plainly: (§1) Inhibitory activity against Dihydrofolate reductase enzyme purified from rat liver. Also noted: scale not given: the % may be the effect or the level left. In outline: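 Partially purified rat liver dihydrofolate reductase in phosphate buffer. Compound was preincubated with enzyme and buffer for 5 min at 37 °C. NADPH was then added, followed by FH₂ to start the reaction. IC₅₀ (50% drop in reaction rate) was taken from titrations over three to six compound concentrations. Otherwise the value is the percent inhibition at the highest concentration tested.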

For a further experiment, the system named is Proteus vulgaris. As to the kind of experiment: Antibacterial activity against Proteus vulgaris CN 329. Type of experiment: functional.
A further experiment relates to Salmonella. Put plainly: Antibacterial activity against typhi CN512. It counts as functional, salmonella typhosa.
For a further experiment, the system named is Serratia marcescens. Put plainly: Antibacterial activity against of against Serr. marcescens CN 398. Type of experiment: functional.
A further experiment addresses T2, Dihydrofolate reductase (Rattus norvegicus, UniProt Q920D2).
T2 sequence (Q920D2 whole entry): T1 sequence (whole entry)
Described as §1. Conditions: read-out: I50.

Experiment [2] addresses Bifunctional dihydrofolate reductase-thymidylate synthase (Plasmodium berghei str. ANKA, UniProt Q27713). Put plainly: Inhibitory activity against Dihydrofolate reductase enzyme purified from Plasmodium berghei. Conditions: read-out: I50.

Bifunctional dihydrofolate reductase-thymidylate synthase, sequence (Q27713 whole entry): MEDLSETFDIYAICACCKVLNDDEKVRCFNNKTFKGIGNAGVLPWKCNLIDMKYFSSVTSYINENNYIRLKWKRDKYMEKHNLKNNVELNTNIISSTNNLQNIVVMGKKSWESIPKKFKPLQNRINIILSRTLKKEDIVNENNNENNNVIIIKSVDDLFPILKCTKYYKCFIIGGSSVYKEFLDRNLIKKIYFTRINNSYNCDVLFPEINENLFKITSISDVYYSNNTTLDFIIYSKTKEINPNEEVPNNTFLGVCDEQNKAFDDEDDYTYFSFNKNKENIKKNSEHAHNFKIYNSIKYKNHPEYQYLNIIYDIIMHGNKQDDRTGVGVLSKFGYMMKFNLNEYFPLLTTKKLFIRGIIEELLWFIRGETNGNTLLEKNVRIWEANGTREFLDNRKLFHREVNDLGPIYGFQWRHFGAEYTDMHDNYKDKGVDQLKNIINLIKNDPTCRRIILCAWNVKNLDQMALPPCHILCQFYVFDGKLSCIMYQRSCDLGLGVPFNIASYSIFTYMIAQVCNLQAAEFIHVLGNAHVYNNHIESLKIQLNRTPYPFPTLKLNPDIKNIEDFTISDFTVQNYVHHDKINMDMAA

The term MIC denotes the least concentration at which growth counts as inhibited. On to `COc1cc(Cc2c[n+](C)c(N)nc2N)cc(OC)c1OC.[I-]`, for which the minimal inhibitory concentration (MIC) against Klebsiella pneumoniae is greater than 100 µg/mL; against Shigella dysenteriae it was 25 µg/mL; with Staphylococcus aureus it was 50 µg/mL; in the experiment with Escherichia coli, 50 µg/mL; with Streptococcus pyogenes it was 50 µg/mL; against Proteus vulgaris it was greater than 100 µg/mL. It took 25 µg/mL to inhibit growth against Salmonella (MIC). For the same molecule, the Activity in [1] amounted to 41%.
Consider `COc1cc(Cc2c(C)nc(N)nc2N)cc(OC)c1OC`, for which the MIC against Klebsiella pneumoniae is greater than 100 µg/mL; against Shigella dysenteriae it was 30 µg/mL (≈ 98.6 µM); with Staphylococcus aureus it was 30 µg/mL (≈ 98.6 µM); in the experiment on Escherichia coli, 30 µg/mL (≈ 98.6 µM); against Streptococcus pyogenes, 30 µg/mL (≈ 98.6 µM); against Proteus vulgaris, greater than 100 µg/mL. Further, the MIC with Salmonella was 30 µg/mL (≈ 98.6 µM); against Serratia marcescens it was greater than 100 µg/mL.
Regarding `COc1cc(Cc2cnc(N)nc2N)cc(OC)c1O` [4-HYDROXYTRIMETHOPRIM], the pIC50 at Dihydrofolate reductase was 4.04; in experiment [2] it was 6.52. Further, the MIC against Staphylococcus aureus came out at 0.5 µg/mL (≈ 1.81 µM); against Escherichia coli, 0.125 µg/mL (≈ 0.452 µM); against Streptococcus pyogenes, 0.5 µg/mL (≈ 1.81 µM); against Proteus vulgaris it was 2 µg/mL (≈ 7.24 µM); against Salmonella, 0.03 µg/mL (≈ 0.109 µM).
Take `COc1cc(Cc2cnc(N)nc2N)cc(OC)c1OC` [TRIMETHOPRIM]: the minimal inhibitory concentration (MIC) was 0.3 µg/mL (≈ 1.03 µM) against Klebsiella pneumoniae; 0.1 µg/mL (≈ 0.344 µM) against Shigella dysenteriae; 1 µg/mL (≈ 3.44 µM) in the experiment with Staphylococcus aureus; 0.3 µg/mL (≈ 1.03 µM) with Escherichia coli; 0.3 µg/mL (≈ 1.03 µM) with Streptococcus pyogenes; 1 µg/mL (≈ 3.44 µM) in the experiment on Proteus vulgaris. For the same molecule, the MIC with Salmonella was 0.3 µg/mL (≈ 1.03 µM); against Serratia marcescens, 3 µg/mL (≈ 10.3 µM).
As to `COc1cc(Cc2c(N)nc(N)nc2O)cc(OC)c1O`, the MIC against Klebsiella pneumoniae, against Shigella dysenteriae, against Staphylococcus aureus, against Escherichia coli, in the experiment with Streptococcus pyogenes and with Proteus vulgaris was greater than 100 µg/mL each time. Moreover, the MIC in the experiment with Salmonella and against Serratia marcescens was greater than 100 µg/mL throughout.

For the origin of these results see ChEMBL document CHEMBL1121421, “2,4-Diamino-5-benzylpyrimidines and analogues as antibacterial agents. 2. C-Alkylation of pyrimidines with Mannich bases and application to the synthesis of trimethoprim and analogues” (J Med Chem, 1980).
